Reference: ChEMBL document CHEMBL1131521, “Structure-activity relationships for 1-phenylbenzimidazoles as selective ATP site inhibitors of the platelet-derived growth factor receptor” (J Med Chem, 1998)

What was measured:
[1] = biological target: Platelet-derived growth factor receptor beta (Mus musculus, UniProt P05622); test: Inhibition of phosphorylation of a random glutamate/tyrosine copolymer in lysates of transfected Sf9 insect cells overexpressing mouse platelet-derived growth factor receptor beta
Platelet-derived growth factor receptor beta, sequence (P05622 whole entry): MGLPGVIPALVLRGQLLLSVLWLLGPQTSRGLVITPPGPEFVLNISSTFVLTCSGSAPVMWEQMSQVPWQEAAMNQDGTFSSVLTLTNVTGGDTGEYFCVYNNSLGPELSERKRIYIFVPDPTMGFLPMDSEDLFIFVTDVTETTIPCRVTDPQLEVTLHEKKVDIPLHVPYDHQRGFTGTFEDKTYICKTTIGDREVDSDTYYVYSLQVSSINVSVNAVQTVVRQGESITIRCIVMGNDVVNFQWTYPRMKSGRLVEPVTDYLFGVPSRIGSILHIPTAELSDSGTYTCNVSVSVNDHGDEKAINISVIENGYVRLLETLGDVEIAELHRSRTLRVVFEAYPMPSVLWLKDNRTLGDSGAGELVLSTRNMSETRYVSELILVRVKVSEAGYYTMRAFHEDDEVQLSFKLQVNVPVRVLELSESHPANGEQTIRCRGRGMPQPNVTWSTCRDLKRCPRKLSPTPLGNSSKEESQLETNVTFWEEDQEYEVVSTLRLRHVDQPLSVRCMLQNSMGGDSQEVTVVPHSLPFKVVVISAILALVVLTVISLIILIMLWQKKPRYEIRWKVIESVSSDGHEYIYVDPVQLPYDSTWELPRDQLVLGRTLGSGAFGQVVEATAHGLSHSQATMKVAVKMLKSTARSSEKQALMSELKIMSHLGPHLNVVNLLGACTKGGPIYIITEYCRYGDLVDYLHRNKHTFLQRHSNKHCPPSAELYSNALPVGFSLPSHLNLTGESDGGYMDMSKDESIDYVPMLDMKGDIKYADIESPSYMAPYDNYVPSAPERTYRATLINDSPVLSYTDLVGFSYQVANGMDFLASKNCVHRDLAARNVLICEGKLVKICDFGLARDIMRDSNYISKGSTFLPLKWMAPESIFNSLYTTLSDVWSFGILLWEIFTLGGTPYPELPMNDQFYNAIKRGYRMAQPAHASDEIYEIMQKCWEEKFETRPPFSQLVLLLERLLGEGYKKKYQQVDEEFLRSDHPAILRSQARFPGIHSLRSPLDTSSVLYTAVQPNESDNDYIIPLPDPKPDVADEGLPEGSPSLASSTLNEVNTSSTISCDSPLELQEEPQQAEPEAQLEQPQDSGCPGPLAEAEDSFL
In short: (§1)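 Kinase source was lysate of transfected Sf9 insect cells overexpressing the receptor. Substrate was a random glutamate/tyrosine (4:1) copolymer, and the read-out was its phosphorylation. IC50 was the drug concentration (µM) giving inhibition.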

[2] = biological target: Fibroblast growth factor receptor 1 (Homo sapiens, UniProt P11362); test: Inhibition of phosphorylation of a random glutamate/tyrosine copolymer in lysates of transfected Sf9 insect cells overexpressing human fibroblast growth factor receptor 1; in short: as §1
Fibroblast growth factor receptor 1, sequence (P11362 whole entry): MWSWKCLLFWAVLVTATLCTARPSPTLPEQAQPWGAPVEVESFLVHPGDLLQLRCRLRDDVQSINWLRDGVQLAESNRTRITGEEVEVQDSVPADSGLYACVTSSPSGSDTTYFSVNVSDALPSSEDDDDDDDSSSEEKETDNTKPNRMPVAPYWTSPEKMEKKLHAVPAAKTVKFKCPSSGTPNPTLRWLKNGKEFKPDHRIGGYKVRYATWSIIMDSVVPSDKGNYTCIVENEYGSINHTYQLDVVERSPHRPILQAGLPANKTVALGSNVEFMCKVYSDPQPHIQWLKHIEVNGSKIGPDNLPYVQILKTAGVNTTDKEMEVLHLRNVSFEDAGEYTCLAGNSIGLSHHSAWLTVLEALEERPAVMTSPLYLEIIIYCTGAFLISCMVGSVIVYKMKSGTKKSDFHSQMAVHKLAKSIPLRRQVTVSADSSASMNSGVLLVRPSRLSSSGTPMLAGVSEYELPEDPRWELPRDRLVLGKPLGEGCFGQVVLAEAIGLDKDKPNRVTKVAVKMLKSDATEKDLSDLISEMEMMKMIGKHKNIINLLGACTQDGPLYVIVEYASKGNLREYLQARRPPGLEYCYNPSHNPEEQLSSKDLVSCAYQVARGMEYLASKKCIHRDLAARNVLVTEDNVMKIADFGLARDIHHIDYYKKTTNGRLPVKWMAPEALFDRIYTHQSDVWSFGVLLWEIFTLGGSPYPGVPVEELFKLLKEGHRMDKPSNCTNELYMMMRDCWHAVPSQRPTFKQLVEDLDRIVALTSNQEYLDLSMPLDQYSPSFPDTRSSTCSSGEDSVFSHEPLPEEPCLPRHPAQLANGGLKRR

[3] = biological target: Platelet-derived growth factor receptor (PDGFr) (Rattus norvegicus, UniProt P20786+Q05030); test: Inhibition of PDGF-stimulated Platelet-derived growth factor receptor autophosphorylation in rat aorta vascular smooth muscle cells.; type: functional
In short: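 Rat aortic vascular smooth muscle cells, serum-starved, were exposed to compound for 2 h before stimulation with PDGF-BB at 25 ng/mL. Cell lysates or immunoprecipitates were analysed by Western blot with anti-phosphotyrosine antibody.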

SMILES	IC50 [1] [µM]	IC50 [2] [µM]	IC50 [3] [µM]
O=C(O)c1ccc2ncn(-c3ccccc3)c2c1	50	50	
COc1cccc2c1ncn2-c1ccccc1	50	> 50	
NC(=O)c1cccc2c1ncn2-c1ccccc1	> 50	> 50	
Cc1cccc2c1ncn2-c1ccccc1	> 50	> 50	
c1ccc(-n2ccc3ccccc32)cc1	> 50	> 50	
CC(=O)c1ccc2c(c1)ncn2-c1ccccc1	0.86		
Clc1cccc(-n2cnc3ccccc32)c1	47	50	
O=C(O)c1cccc(-n2cnc3ccccc32)c1	> 50	> 50	
O=[N+]([O-])c1cccc2c1ncn2-c1ccccc1	> 50	> 50	
O=C(O)c1cccc2c1ncn2-c1ccccc1	> 50	> 50	
O=Cc1ccccc1-n1cnc2ccccc21	> 50	> 50	
Cc1nc2ccccc2n1-c1ccccc1	> 50	> 50	
O=[N+]([O-])c1cccc2ncn(-c3ccccc3)c12	> 50	40	
Clc1cccc2ncn(-c3ccccc3)c12	> 50	> 50	
Oc1nc2ccccc2n1-c1ccccc1	> 50	> 50	
NC(=O)c1cccc2ncn(-c3ccccc3)c12	> 50	> 50	
c1ccc(-n2ncc3ccccc32)cc1	> 50	> 50	
O=Cc1cccc(-n2cnc3ccccc32)c1		50	
O=C(O)c1ccccc1-n1cnc2ccccc21	> 50	> 50	
Cc1ccc2c(c1)ncn2-c1ccccc1		50	
Nc1ccc2ncn(-c3ccccc3)c2c1	23	> 50	

SMILES	IC50 [1] [µM]	IC50 [2] [µM]	IC50 [3] [µM]
COC(=O)c1ccc2c(c1)ncn2-c1ccccc1	0.83		0.15
COc1ccc(-n2cnc3ccccc32)cc1	13	> 50	
Oc1ccc2ncn(-c3ccccc3)c2c1		> 50	
c1ccc(-n2cnc3cccnc32)cc1	28	> 50	
Cc1ccccc1-n1cnc2ccccc21	> 50	> 50	
O=[N+]([O-])c1ccc2c(c1)ncn2-c1ccccc1	16	> 50	
c1ccc(-n2nnc3ccccc32)cc1	> 50	> 50	
Clc1ccc2ncn(-c3ccccc3)c2c1		> 50	
Nc1ccccc1-n1cnc2ccccc21	> 50	> 50	
Clc1ccccc1-n1cnc2ccccc21	> 50	> 50	
CC(=O)c1ccccc1-n1cnc2ccccc21	> 50	> 50	
O=Cc1ccc(-n2cnc3ccccc32)cc1	13	> 50	
COc1cccc2ncn(-c3ccccc3)c12	37	50	
Cc1cccc2ncn(-c3ccccc3)c12	> 50	> 50	
c1ccc(-c2nc3ccccc3[nH]2)cc1	> 50	> 50	
c1cncc(-n2cnc3ccccc32)c1	> 50	> 50	
O=C(c1ccccc1)n1cnc2ccccc21	> 50	> 50	
Clc1ccc(-n2cnc3ccccc32)cc1	50	> 50	
CC(=O)c1ccc(-n2cnc3ccccc32)cc1	24	> 50	
NC(=O)c1ccccc1-n1cnc2ccccc21	> 50	> 50	
COC(=O)c1cccc2ncn(-c3ccccc3)c12	> 50	> 50	

SMILES	IC50 [1] [µM]	IC50 [2] [µM]	IC50 [3] [µM]
COC(=O)c1cccc2c1ncn2-c1ccccc1	> 50	> 50	
CC(=O)c1cccc(-n2cnc3ccccc32)c1	19	> 50	
c1ccc(-n2cnc3ccccc32)nc1	> 50	> 50	
Nc1cccc(-n2cnc3ccccc32)c1		> 50	
c1ccc(-n2cnc3ccccc32)cc1		> 50	2.3
O=C(O)c1ccc(-n2cnc3ccccc32)cc1	> 50	> 50	
NC(=O)c1ccc(-n2cnc3ccccc32)cc1	23	> 50	
COc1ccccc1-n1cnc2ccccc21	> 50	> 50	
O=[N+]([O-])c1ccc(-n2cnc3ccccc32)cc1	30	> 50	
Cc1cccc(-n2cnc3ccccc32)c1	28	> 50	
COc1cccc(-n2cnc3ccccc32)c1	25	50	
Nc1ccc(-n2cnc3ccccc32)cc1		> 50	2
c1ccc(Cn2cnc3ccccc32)cc1	> 50	> 50	
O=C(O)c1cccc2ncn(-c3ccccc3)c12	> 50	> 50	
Cc1ccc(-n2cnc3ccccc32)cc1	> 50	> 50	
Cc1ccc2ncn(-c3ccccc3)c2c1	40	> 50	
Clc1cccc2c1ncn2-c1ccccc1	> 50	> 50	
O=[N+]([O-])c1ccccc1-n1cnc2ccccc21	> 50	> 50	
N#Cc1cccc(-n2cnc3ccccc32)c1	> 50	> 50	
COc1ccc2ncn(-c3ccccc3)c2c1		> 50	> 10
Nc1nc2ccccc2n1-c1ccccc1	> 50	> 50	

SMILES	IC50 [1] [µM]	IC50 [2] [µM]	IC50 [3] [µM]
N#Cc1ccc(-n2cnc3ccccc32)cc1	16	> 50	
NC(=O)c1ccc2ncn(-c3ccccc3)c2c1	25	> 50	
Oc1cccc2ncn(-c3ccccc3)c12	> 50	50	
Nc1cccc2ncn(-c3ccccc3)c12	> 50	> 50	
Oc1ccccc1-n1cnc2ccccc21	> 50	> 50	
CCOC(=O)c1cccc(-n2cnc3ccccc32)c1	> 50	> 50	
O=[N+]([O-])c1ccc2ncn(-c3ccccc3)c2c1	50	39	
O=Cc1ccc2c(c1)ncn2-c1ccccc1		> 50	
c1ccc2c(c1)ncn2-c1ccncc1	12	> 50	
NC(=O)c1ccc2c(c1)ncn2-c1ccccc1	16		
c1ccc(C2=Nc3ccccc3NCC2)cc1	> 50	> 50	
NC(=O)c1cccc(-n2cnc3ccccc32)c1	> 50	> 50	
COC(=O)c1ccc2ncn(-c3ccccc3)c2c1		> 50	
N#Cc1ccccc1-n1cnc2ccccc21	> 50	> 50	
Nc1cccc2c1ncn2-c1ccccc1	> 50	> 50	
COC(=O)c1ccc(-n2cnc3ccccc32)cc1		50	
O=[N+]([O-])c1cccc(-n2cnc3ccccc32)c1	16	35	
CCOC(=O)c1ccccc1-n1cnc2ccccc21	> 50	> 50	
Oc1cccc2c1ncn2-c1ccccc1	11	> 50	> 10
COc1ccc2c(c1)ncn2-c1ccccc1	0.43		1.9
Oc1ccc2c(c1)ncn2-c1ccccc1	0.44		0.13
